High-throughput results as filed in PubChem.
CSN deneddyl inh – CSN deneddylation inhibition | Q92905 | AID 651999 | Purified CSN, SCF-Nedd8-OG deneddylation, fluorescence polarization | inhibition, % at 12.5 µM | 360,000 tested, 0.38% active;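 active = pattern-corrected inhibition above about 35%, with an unprinted fluorescence ratio check between 0.5 and 1.5, limit read from the data, passing the limit was not always enough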;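 also: 0% = enzyme with substrate and 100% = substrate without enzyme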
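assay system = purified human Csn5 enzyme expressed in HEK293T cells | amount = 0.24 nM enzyme | buffer or medium = Tris/NaCl/DTT buffer, pH 7.5 | reagent = 10 nM SCFSkp2-Nedd8OG | compound = one concentration, 12.5 µM, 0.25% DMSO | times = 90 min reaction at room temperature | signal = FP | read-out basis = % inhibition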
TPT1 inh – C. albicans TPT1 enzyme inhibition | recombinant caTPT1, FP RNA substrate dephosphorylation | 300,000 tested, 0.81% active | inhibition, % at 5 µM;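 active = inhibition above the mean of all tested compounds plus 3 SD, set per screening campaign, cut at about 24% in these data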;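 also: plate controls were DMSO alone for no effect and ferristatin control at 100 nM for full effect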
Rpn11 block – inhibitors of human proteasome Rpn11; 360,000 tested, 0.59% active; calls only at 20 µM; human 26S proteasome, Ub4-pepOG fluorescence polarization; 20S core pre-blocked with epoxomicin; O00487; AID 588493;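 active = inhibition at 20 µM, scaled to each plate's controls, above about 33%, limit read from the data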
HNF4A DNA FP – change in binding of human HNF4 alpha to DNA; P41235; HNF4a-FITC DNA binding, fluorescence polarization, 1 h; activity change, % at 10 µM; 360,000 tested, 0.3% active; AID 1224865; in the data active = activity change above about 30%, passing the limit was not always enough
Target sequence (P41235 whole entry, looked up): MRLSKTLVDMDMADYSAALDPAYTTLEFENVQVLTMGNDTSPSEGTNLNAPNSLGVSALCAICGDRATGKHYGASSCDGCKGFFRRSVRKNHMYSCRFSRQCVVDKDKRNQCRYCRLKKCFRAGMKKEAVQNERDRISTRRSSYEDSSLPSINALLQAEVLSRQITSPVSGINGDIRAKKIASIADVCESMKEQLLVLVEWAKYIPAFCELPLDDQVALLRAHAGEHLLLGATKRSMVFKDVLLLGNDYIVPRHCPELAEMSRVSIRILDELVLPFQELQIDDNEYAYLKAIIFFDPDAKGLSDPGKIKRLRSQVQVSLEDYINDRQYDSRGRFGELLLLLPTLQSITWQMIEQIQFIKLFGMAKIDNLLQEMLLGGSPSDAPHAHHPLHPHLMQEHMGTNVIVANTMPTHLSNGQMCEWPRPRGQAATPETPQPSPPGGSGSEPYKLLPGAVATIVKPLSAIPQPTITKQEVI
SENP1 FRET inh – inhibitors of human SENP1 SUMO protease catalytic domain; recombinant SENP1 catalytic domain, CyPet-SUMO1-YPet FRET cleavage; Q9P0U3; inhibition, % at 10 µM; 360,000 tested, 0.21% active;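 active = inhibition at least 30% at 10 µM, raw YFP signal under a set limit, fluorescence ratio 0.5 to 1.5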;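 also: 0% = enzyme with DMSO and 100% = no enzyme wells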
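Compound: 10 µM single point, 0.5% DMSO; Test system: hSENP1 catalytic domain, recombinant; Timing: 50 min reaction at room temperature; Technique: FRET, CFP and YFP emission; Control set: no-enzyme wells low, DMSO-plus-enzyme wells high control.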
SUMO HTRF inh – SUMOylation inhibition | P63279 | HTRF SUMOylation assay, SAE1/SAE2 + UBC9, in vitro | inhibition, % at 35 µM | 290,000 tested, 0.36% active; in the data active = inhibition above about 50%, passing the limit was not always enough
Target sequence (P63279 whole entry, looked up): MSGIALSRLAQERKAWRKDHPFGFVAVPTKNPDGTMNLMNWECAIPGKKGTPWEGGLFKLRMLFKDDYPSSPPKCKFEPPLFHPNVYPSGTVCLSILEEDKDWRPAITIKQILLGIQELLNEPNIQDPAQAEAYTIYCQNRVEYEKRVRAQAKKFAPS
SENP1 conf – confirmation of human SENP1 SUMO protease inhibitors; recombinant SENP1, CyPet-SUMO1-YPet FRET cleavage; shares compounds with SENP1 FRET inh; 520 tested, 34% active; inhibition, % at 10 µM; in the data active = inhibition mostly above about 35%, no sharp cut-off; inactive = mostly below about 32%;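 also: 0% = enzyme with DMSO and 100% = no enzyme control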
SENP1 kin conf – confirmation of human SENP1 SUMO protease inhibitors, kinetic | shares compounds with SENP1 FRET inh | recombinant SENP1, CyPet-SUMO1-YPet FRET kinetic cleavage | inhibition, % at 10 µM | 520 tested, 26% active | AID 651690; in the data active = inhibition mostly above about 32%, no sharp cut-off; inactive = mostly below about 29%;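 also: 0% = DMSO with enzyme and 100% = no enzyme substrate only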
An asterisk follows results filed as active; i = inactive; . = not tested or not shown. Hits are enriched below; roughly 1.8% of the tested compounds scored in any of these assays.

SMILES | CSN deneddyl inh | TPT1 inh | Rpn11 block | HNF4A DNA FP | SENP1 FRET inh | SUMO HTRF inh | SENP1 conf | SENP1 kin conf
CCCn1c(N)c(N(CCOC)C(=O)c2ccccc2)c(=O)[nH]c1=O | 4 | -3 | i | 0 | 0 | -2 | . | .
COc1cc(S(=O)(=O)Nc2ccc3nc(C)sc3c2)ccc1NC(C)=O | 8 | . | i | 13 | 36* | . | 20 | 16
NC(=O)Nc1ccc2c(c1)OCCO2 | 0 | -5 | i | 2 | 3 | 12 | . | .
CCOC(=O)/C(C#N)=C/c1cc2ccccc2nc1N1CCOCC1 | 2 | -2 | i | 0 | 67* | -11 | 35 | 20
CCN=c1scc(-c2cccs2)n1/N=C/c1cc(OC)ccc1O | -4 | 6 | i | -3 | 52* | 13 | 146* | 82*
CC(=O)n1c2ccccc2c2c1c1ccccc1n2C | -4 | -4 | i | -15 | 75* | 22 | -13 | -11
CCOc1ccc(NC(=O)/C=C/c2ccccc2)c([N+](=O)[O-])c1 | -3 | 2 | . | 9 | 37* | 28 | 15 | 10
Cc1cccc(C)c1-n1nnnc1-c1nc2cc3ccccc3cc2[nH]c1=O | 3 | . | . | -10 | 63* | . | 62* | 45*
CSc1nnc(C(C)(C)C)c(=O)n1/N=C/c1c(O)ccc2ccccc12 | -4 | 0 | i | 2 | 33* | 8 | -7 | 3
COc1cc(C2SCC(=O)N2CCc2ccc(OC)c(OC)c2)ccc1O (stereo not given) | -8 | -4 | i | 6 | 2 | -6 | . | .
Cc1ccc(C2CC(c3cccs3)=NN2C(=O)CSC2=NCCS2)cc1 (stereo not given) | 6 | 2 | i | 0 | 1 | 10 | . | .
CC(=O)N1CCC2(CC1)C(C#N)=C(N)OC1=C2C(=O)CC(C)(C)C1 | -2 | 2 | i | -2 | -2 | 0 | . | .
O=C(Nc1ccc([N+](=O)[O-])c(NC(=O)c2cccnc2)c1)c1cccnc1 | 0 | -3 | i | 2 | 1 | . | . | .
O=C(CCl)N(C/C=C/c1ccccc1)c1ccc2c(c1)OCCO2 | 2 | 0 | i | 0 | -9 | 8 | . | .
COc1ccc(S(=O)(=O)NCCc2ccccc2)c2cccnc12 | -2 | -5 | i | -1 | 1 | 17 | . | .
COC(=O)C1=C(C(=O)OC)[C@@H]2N(Cc3ccccc3)c3ccccc3[C@@]23C[C@@H](C(=O)OC)N=C3N1 | -1 | -4 | i | -1 | 6 | 27 | . | .
O=C(Nc1ccc(Br)cc1F)C1CCN(c2nnc(-n3cccc3)s2)CC1 | 3 | 0 | i | -1 | 0 | 2 | . | .
O=C1/C(=C/c2ccc([N+](=O)[O-])cc2)Oc2cc(O)ccc21 | 7 | . | i | 6 | 62* | 7 | 45* | 26
COc1ccc(OC)c(NC(=O)CSc2nc3n[nH]c(C)c3c(=N)n2-c2cccc(Cl)c2C)c1 | -5 | -2 | i | -4 | 5 | -16 | . | .
Cn1c(=O)c2c(-c3ccccc3)n(-c3ccc(N)cc3)cc2n(C)c1=O | 10 | . | i | -12 | 45* | . | 24 | 9
Cc1cccc(CN2CCc3c([nH]c4ccccc34)C2)c1 | 2 | 0 | i | 0 | -7 | 3 | . | .
O=C(N/N=C/c1c[nH]c2ccccc12)c1cccc([N+](=O)[O-])c1 | -10 | 1 | i | 0 | 1 | 4 | . | .
N#CC1=C(N)C(C#N)(C#N)[C@H](c2ccncc2)[C@H]2CC3(CC=C12)OCCO3 | -1 | -2 | i | -4 | 24 | 1 | . | .
O=[N+]([O-])C(=C1SCCS1)C(=C(Cl)Cl)N1CCCCC1 | -5 | -6 | i | 3 | 0 | 2 | . | .
C=CCn1c(=O)/c(=C\c2ccccn2)s/c1=C(/C#N)C(=O)NCC1CCCO1 (stereo not given) | 1 | 10 | . | 7 | 6 | 3 | . | .
SMILES | CSN deneddyl inh | TPT1 inh | Rpn11 block | HNF4A DNA FP | SENP1 FRET inh | SUMO HTRF inh | SENP1 conf | SENP1 kin conf
C/C(=N\OC(=O)c1ccccc1)c1cc(-c2ccc(Cl)cc2)no1 | 2 | 1 | i | 11 | 1 | 34 | . | .
Cc1nc2ccc(NS(=O)(=O)c3c(F)cc(F)cc3Br)cc2s1 | 4 | . | i | 15 | 44* | . | 18 | 17
O=Cc1ccc(OCc2ccc3ccccc3c2)cc1 | 5 | 0 | i | -3 | -2 | -13 | . | .
O=C1C(Cl)=C(Nc2ccccc2O)C(=O)N1CCc1ccccc1 | 9 | 5 | . | 13 | 41* | 9 | 17 | 15
O=C(CCc1nnc(-c2ccccc2)o1)NCC1CCN(C2CCCC2)CC1 | 4 | 1 | i | -1 | 50* | 5 | -4 | 3
Brc1cc(Br)c2nc3c(cc2c1)CCC3 | 4 | 8 | i | 7 | 33* | 4 | 3 | 7
COc1ccc(C(C(=O)NC(C)(C)C)n2c(=O)c(-c3ccco3)nc3ccccc32)cc1 (stereo not given) | 9 | . | . | 17 | -54 | . | . | .
N#C/C(=C\C=C\c1ccccc1[N+](=O)[O-])c1nc(-c2ccc3c(c2)OCO3)cs1 | 12 | 21 | i | 6 | 54* | 13 | 4 | 13
O=[N+]([O-])c1ccc(Oc2cccc3cccnc23)c([N+](=O)[O-])c1 | -1 | 10 | i | 3 | 76* | 12 | 25 | 16
Cc1ccc(OCC(=O)c2cc(C)n(-c3ccccc3)c2C)c([N+](=O)[O-])n1 | -6 | -2 | i | -2 | -3 | -6 | . | .
COc1cc(/C=C/c2nc3ccccc3c(=O)[nH]2)ccc1O | 6 | . | i | 6 | 5 | . | . | .
Cc1ccc(-c2cc3nc(C)cc(C)n3n2)cc1 | -12 | -2 | i | -3 | -1 | 4 | . | .
Cc1oc(-c2ccccc2Cl)nc1CN1CCCC1c1ccc(F)cc1 (stereo not given) | 3 | 3 | i | 7 | -9 | 5 | . | .
CCOC(=O)c1c(C#N)c(SCC(=O)Nc2ccc(OC)cc2)nc2c1CN(CC)CC2 | 5 | 1 | i | -3 | 40* | 0 | 20 | 11
CCOc1ccc(N2C(=O)/C(=C/c3cc(OC)c(OC)c(OC)c3)N(CC(=O)OC)C2=S)cc1 | 6 | 4 | i | 0 | -48 | 4 | . | .
CC1(C)CC(=O)C2=C(C1)Nc1ccccc1NC2c1ccccc1F (stereo not given) | -11 | 1 | i | -7 | 36* | 0 | -2 | -1
CCOc1ccc(/C=C/C(=O)Nc2ccc(OC)cc2[N+](=O)[O-])cc1 | -16 | -16 | . | 23 | 70* | 15 | 52* | 34*
Oc1ccccc1NCC(O)Cn1ccc2ccccc21 (stereo not given) | 19 | 24 | i | 16 | 37* | 19 | 5 | 1
